NF-kB neuron act – raises NF-kB expression in human neuronal cells | NF-kB reporter expression; active compounds read high | fold change at 12.5 µM | AID 1239 | 1.6% of 190,000 active; in the data active = fold change above about 3.3
Pf gamet viab – kills late stage P. falciparum gametocytes; inhibition, % at 10.9 µM; P. falciparum stage V gametocytes, ATP luminescence, 24 h; AID 743093; 0.065% of 150,000 active;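 active = inhibition above the mean plus 3 SD of compounds within the control limits, set per campaign, cut at about 38% in these data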
STAT1 act-1 – STAT1 signaling activation. NIH 3T3 STAT1-luciferase reporter, IFN-gamma, luminescence; 100% = IFN-gamma alone, no compound. activation (% of control), % at 5.5 µM. 2.6% of 200,000 active. AID 932;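 active = activation above the screen-wide mean activation plus 3 SD, cut at about 130% in these data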
STAT3 act-1 – activators of IL-6 induced STAT3 signaling; activation (% of control), % at 5.6 µM; 0.91% of 190,000 active; U3A cells, IL-6 STAT3-luciferase reporter, luminescence; 100% = signal with IL-6 EC80 alone;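 active = activation above the screen-wide mean of compound activation plus 3 SD, cut at about 130% in these data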
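Material: STAT1-lacking human U3A cells, STAT3 luciferase reporter | Benchmarks: IL-6-only wells as 100% reference | Probe or stimulus: IL-6 (33 ng/mL) | Timing: Compound 1 h, then IL-6 6 h at 37 °C | Detection: Luminescence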
APP 5'UTR act – APP 5'UTR luciferase reporter activation | SH-SY5Y APP 5'UTR luciferase reporter, luminescence; zero percent = DMSO vehicle wells | activation, % at 2 µM | 1% of 190,000 active;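 active = activation above a set limit, based on mean plus 3 SD of controls, cut at about 140% in these data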
STAT1 inh – reduces IFN-gamma driven STAT1 reporter signal | inhibition, % at 5.5 µM | 0.35% of 200,000 active | NIH 3T3 STAT1-luciferase reporter, luminescence;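 active = inhibition above a set limit, the mean inhibition across all tested compounds plus 3 SD, cut at about 34% in these data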
STAT3 act-2 – STAT3 activation, confirmation assay. potentiation (% of control), % at 5.7 µM. shares compounds with STAT3 act-1. AID 1267. U3A STAT3-luciferase reporter, IL-6 potentiation, luminescence; U3A cells lack STAT1; 100 means same as IL-6 alone. 64% of 1,200 active;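 active = percent activation of the STAT3 luciferase reporter above a set limit taken from the earlier primary screen, cut at about 130% in these data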
NFkB act 2 – counter-screen for STAT3 activators: NF-kappaB activation; activation (% of control), % at 5.7 µM; shares compounds with STAT3 act-1; 11% of 1,200 active; AID 1309; human cells, NF-kappaB reporter activation; in the data active = activation above about 120%;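 note: reporter induced by TNF-alpha stimulation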
STAT1 act-2 – counter-screen for STAT3 activators: STAT1 activation. shares compounds with STAT3 act-1. NIH 3T3 STAT1-luciferase reporter, IFN-gamma, luminescence. activation (% of control), % at 5.7 µM. 13% of 1,200 active. AID 1318;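 active = activation above the solvent-only control well mean plus 3 SD, set per screening run, cut at about 120% in these data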
Of the large screens only hits and unclear results are named; the others gave an inactive call (follow-up assays come after a bar, where shown). Only some compounds are listed: those with a hit (about 3.9% of all), similar ones and a draw of the others.

O=C(O)c1ccc(CNC(=O)c2ccc(C(F)(F)F)cc2)cc1	STAT3 act-1 149 | STAT3 act-2 168 | NFkB act 2 inactive | STAT1 act-2 inactive
CN(c1cccc(NC(=O)Nc2cccc(Cl)c2)c1)S(C)(=O)=O	none
COc1cccc2cc(C(=O)OCc3ccccc3)c(=O)oc12	none (no result: NF-kB neuron act, STAT1 act-1, STAT3 act-1, APP 5'UTR act, STAT1 inh)
Cn1ccnc1Sc1ccc(/C=N/NC(=O)c2ccccc2O)cc1[N+](=O)[O-]	STAT3 act-1 149.2 | STAT3 act-2 177.4 | NFkB act 2 inactive | STAT1 act-2 124.3
Clc1ccc(-c2nc(-c3cnccn3)no2)cc1	none (no result: NF-kB neuron act, STAT1 act-1, STAT3 act-1, APP 5'UTR act, STAT1 inh)
C=CCN(c1ccc(C(=O)NCCCn2ccnc2)cc1)S(C)(=O)=O	none (no result: NF-kB neuron act, STAT1 act-1, STAT3 act-1, APP 5'UTR act, STAT1 inh)
CC1COc2ccccc2N1C(=O)c1ccc(Cl)nc1 (stereo not given)	STAT3 act-1 145 | STAT3 act-2 136 | NFkB act 2 inactive | STAT1 act-2 inactive
C=CCn1c(SCC)nc2sc3c(c2c1=O)CCc1ccccc1-3	STAT3 act-1 136.7 | STAT3 act-2 inactive | NFkB act 2 inactive | STAT1 act-2 inactive
Cn1c(C(C#N)C(=O)c2ccco2)nc2ccccc21 (stereo not given)	STAT3 act-1 135.9 | STAT3 act-2 136.1 | NFkB act 2 inactive | STAT1 act-2 124.4
Cc1ccc(C)c(C2=NNC(=O)CC2)c1	none (no result: NF-kB neuron act, STAT1 act-1, STAT3 act-1, APP 5'UTR act, STAT1 inh)
c1ccc(-c2nnc(CN3CCCc4ccccc43)o2)cc1	STAT3 act-1 144.8 | STAT3 act-2 inactive | NFkB act 2 inactive | STAT1 act-2 inactive
FC(F)(F)c1cc(Cl)c2nc(-c3ccccc3)cn2c1	NF-kB neuron act 11, STAT3 act-1 158, APP 5'UTR act 164 | STAT3 act-2 173 | NFkB act 2 140 | STAT1 act-2 202
O=C(Nc1ccc(C2SCCS2)cc1)c1ccccc1	none (no result: NF-kB neuron act, STAT1 act-1, STAT3 act-1, APP 5'UTR act, STAT1 inh)
O=C(Nc1ccc(Nc2ccccc2)cc1)c1ccccc1	none (no result: NF-kB neuron act, STAT1 act-1, STAT3 act-1, APP 5'UTR act, STAT1 inh)
COc1ccc2nccc(C(N)=O)c2c1	none (no result: NF-kB neuron act, STAT1 act-1, STAT3 act-1, APP 5'UTR act, STAT1 inh)
O=C(NNC1=C(C(=O)C(F)(F)F)CCC1)c1ccccc1O	STAT3 act-1 176.5 (no result: Pf gamet viab) | STAT3 act-2 148.2 | NFkB act 2 inactive | STAT1 act-2 inactive
COc1ccc(/C=N/N(C(C)=O)c2nc(-c3ccc(C)cc3)cs2)cc1	none
Cc1cc(-c2ccc(Br)s2)nc(-n2cccc2)n1	STAT3 act-1 136 | STAT3 act-2 inactive | NFkB act 2 inactive | STAT1 act-2 inactive
COc1ccccc1C(=O)NNC1=C(C(=O)C(F)(F)F)CCC1	STAT3 act-1 150.3 (no result: Pf gamet viab) | STAT3 act-2 inactive | NFkB act 2 inactive | STAT1 act-2 inactive
CC(=O)c1sc2nc(-c3cccs3)cc(C(F)(F)F)c2c1N	STAT3 act-1 161.8 (no result: Pf gamet viab) | STAT3 act-2 145.8 | NFkB act 2 inactive | STAT1 act-2 inactive
CN1CCCC(OC(=O)c2ccc(C(C)(C)C)cc2)C1 (stereo not given)	none (no result: NF-kB neuron act, STAT1 act-1, STAT3 act-1, APP 5'UTR act, STAT1 inh)
COCCNC(=O)C(=O)NNC(=O)c1ccccc1OC	STAT3 act-1 142 (no result: Pf gamet viab) | STAT3 act-2 137 | NFkB act 2 inactive | STAT1 act-2 inactive
N#CC1=C(N)n2c(s/c(=C\c3ccco3)c2=O)=C(C#N)C1c1ccco1 (stereo not given)	STAT3 act-1 171 (no result: Pf gamet viab) | STAT3 act-2 170 | NFkB act 2 inactive | STAT1 act-2 inactive
Cc1cccc(C2c3[nH]c4ccccc4c3CCN2Cc2ccc(C)s2)n1 (stereo not given)	STAT3 act-1 142.2 | STAT3 act-2 inactive | NFkB act 2 inactive | STAT1 act-2 inactive
COC(=O)NCC(C)OC(=O)Nc1ccc(Cl)cc1 (stereo not given)	none (no result: Pf gamet viab)
COC(=O)[C@H]1C[C@H](C(=O)O)[C@@H](C)C1(C)C	none (no result: NF-kB neuron act, STAT1 act-1, STAT3 act-1, APP 5'UTR act, STAT1 inh)
CC(=O)NCCOc1cccc(OCCNC(C)=O)c1	none (no result: Pf gamet viab)
COc1cccc(-c2nnc3n2N=C(C(C)(C)C)CS3)c1	STAT3 act-1 204.4 | STAT3 act-2 184.3 | NFkB act 2 inactive | STAT1 act-2 inactive
Cc1cccc(/C=N/NC(=O)C(C)Nc2cccc3ccccc23)n1 (stereo not given)	STAT3 act-1 164.4 (no result: Pf gamet viab) | STAT3 act-2 138.9 | NFkB act 2 inactive | STAT1 act-2 inactive
Cc1cccc(C2c3[nH]c4ccccc4c3CCN2C(=O)Cc2n[nH]c(C)n2)n1 (stereo not given)	STAT3 act-1 137.0 | STAT3 act-2 138.6 | NFkB act 2 inactive | STAT1 act-2 inactive
Cc1cc2ccccn2c1C(=O)c1cc([N+](=O)[O-])cc([N+](=O)[O-])c1	none
O=C(Nc1nc(-c2ccc(-c3ccccc3)cc2)cs1)c1cc([N+](=O)[O-])ccc1N1CCOCC1	none (no result: Pf gamet viab)
Cc1ccccc1N1C(=O)C(Oc2ccc(Cl)cc2)C1CNC(C)(C)C (stereo not given)	none
CC1=C(C)C(=O)C(N2CCOCC2)=CC1=O	STAT3 act-1 143.0 | STAT3 act-2 138.9 | NFkB act 2 inactive | STAT1 act-2 inactive
NS(=O)(=O)c1ccc(N2C(=O)C(=O)/C(=C(/O)c3ccccc3)C2c2ccc(Cl)cc2)cc1 (stereo not given)	none (no result: NF-kB neuron act, STAT1 act-1, STAT3 act-1, APP 5'UTR act, STAT1 inh)
COc1ccc(-n2nnnc2SCC(=O)Nc2ccc(OC)cc2OC)cc1	none (no result: NF-kB neuron act, STAT1 act-1, STAT3 act-1, APP 5'UTR act, STAT1 inh)
O=C1C(=C2SCCCS2)CC/C1=C\c1ccc(F)cc1	none (no result: Pf gamet viab)
CC(=O)Nc1ccc(NC(=O)c2ccc(CSc3ccccc3)o2)cc1	STAT3 act-1 144 | STAT3 act-2 inactive | NFkB act 2 inactive | STAT1 act-2 inactive
Cc1cccc(C2c3[nH]c4ccccc4c3CCN2C(=O)c2ccc(=O)[nH]c2)n1 (stereo not given)	STAT3 act-1 143.2 | STAT3 act-2 inactive | NFkB act 2 inactive | STAT1 act-2 inactive
O=C(Nc1ccc(Oc2nnc(-c3ccccc3)c3ccccc23)cc1)c1ccccc1	none
CCCCN(CCCC)S(=O)(=O)c1ccc(NC(=O)c2cccs2)cc1	STAT3 act-1 145 | STAT3 act-2 inactive | NFkB act 2 inactive | STAT1 act-2 inactive
CCN(CC)C(=O)C1CCN(Cc2ccc(OCc3ccccc3)c(OC)c2)CC1	none (no result: NF-kB neuron act, STAT1 act-1, STAT3 act-1, APP 5'UTR act, STAT1 inh)
O=C(O)CC1(CC(=O)NCc2ccncc2)CCCCC1	none (no result: NF-kB neuron act, STAT1 act-1, STAT3 act-1, APP 5'UTR act, STAT1 inh)
Cc1cc(NC(=O)c2cc(-c3ccccc3)on2)no1	none (no result: Pf gamet viab)
CN1C(=O)C(O)(CC(=O)c2cccnc2)c2ccccc21 (stereo not given)	none
COc1ccc(N=Nc2[nH]c3ccc(C)cc3c2O)cc1	none
Cc1c(NC(=O)COC(=O)c2cc3c4ccccc4n(C)c3s2)c(=O)n(-c2ccccc2)n1C	STAT3 act-1 158 (no result: Pf gamet viab) | STAT3 act-2 136 | NFkB act 2 inactive | STAT1 act-2 inactive
Cn1c(SCC(=O)Nc2ccc3cn[nH]c3c2)nnc1-c1cnccn1	STAT3 act-1 145.2 (no result: Pf gamet viab) | STAT3 act-2 146.4 | NFkB act 2 inactive | STAT1 act-2 inactive
Cc1nn(-c2ccccn2)c2c1C(=O)C(Br)CC2 (stereo not given)	none (no result: Pf gamet viab)

Compound activity deposited in PubChem by several laboratories.
